Assay results: ChEMBL document CHEMBL1128518, “Synthesis and anti-HIV-1 activity of thio analogues of dihydroalkoxybenzyloxopyrimidines” (J Med Chem, 1995)

Key:
MT4 [1] = experiment: Dose required to achieve 50% protection of MT-4 cells from HIV-1 induced cytopathogenicity; type: functional, cell-based; details: Homo sapiens
MT4 [2] = experiment: Compound dose required to reduce the viability of mock-infected cells by 50%; type: functional; details: Homo sapiens
[3] = molecular target: Human immunodeficiency virus type 1 reverse transcriptase (Human immunodeficiency virus 1, UniProt Q72547); experiment: Dose required to inhibit HIV-1 recombinant reverse transcriptase (rRT) activity by 50%.; type: functional
Method in brief: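 Highly purified recombinant HIV-1 RT, assayed for RNA-dependent DNA polymerase activity. Template-primer: poly(rC)-oligo(dG)12–18 at 0.5 OD260 units/mL, with [3H]dGTP (1 Ci/mmol). Incubated 20 min at 37 °C; acid-insoluble radioactivity counted on glass fiber filters. Value is the dose giving 50% inhibition; means of three experiments.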

MT4 [4] = experiment: Selectivity index calculated as the ratio between CC50 and EC50; type: functional
Method in brief: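 Ratio CC50/EC50, both from MTT-read 4-day MT-4 assays (mock-infected and HIV-1 IIIB-infected, 100 CCID50) run in parallel.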

MT4 [5] = experiment: Compound dose required to reduce the viability of mock-infected cells by 50%, as determined by the MTT method.; type: functional; details: Homo sapiens
Method in brief: (§1)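 Mock-infected MT-4 cells (1 × 10^4/well) exposed to serial compound concentrations, run in parallel with the antiviral assay, 4 days at 37 °C. Viability read by MTT; CC50 is the dose reducing viability by 50%. Means of three separate experiments.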

MT4 [6] = experiment: Compound dose required to reduce the viability of mock-infected cells by 50%.; type: functional; details: Homo sapiens; method in brief: as §1
MT4 [7] = experiment: Compound dose required to achieve 50% protection of MT-4 cells from HIV-1 induced cytopathogenicity.; type: functional, cell-based; details: Homo sapiens
Method in brief: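 HIV-1 IIIB (100 CCID50/well) added to MT-4 cells (1 × 10^4/well) with or without serial compound concentrations; 4-day incubation at 37 °C. Viable cells counted by MTT; EC50 is the dose giving 50% protection from virus-induced cytopathogenicity. Means of three separate experiments.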

Row | SMILES | EC50 (MT4 [1]) | CC50 (MT4 [2]) | IC50 [3] | SI (MT4 [4]) | CC50 (MT4 [5]) | CC50 (MT4 [6]) | EC50 (MT4 [7])
1 | CC1(C)C(=O)NC(SC2CCCC2)=N/C1=C/c1ccccc1 | 10 µM | 18 µM | > 10 µM | 1.8 | – | – | –
2 | CC(C)SC1=N/C(=C/c2ccccc2)C(C)(C)C(=O)N1 | 3.6 µM | 20 µM | 4.3 µM | 5.5 | – | – | –
3 | CC(C)CSc1nc(O)cc(Cc2ccccc2)n1 | 5.1 µM | 186 µM | 9.4 µM | 36 | – | – | –
4 | C/C=C/CSc1nc(O)cc(Cc2cccc(C)c2)n1 | 8 µM | 165 µM | – | 21 | – | – | –
5 | CCC(C)Sc1nc(O)c(C)c(Cc2ccccc2)n1 (stereo not drawn) | 0.6 µM | 86 µM | 2.4 µM | 140 | – | – | –
6 | CSc1nc(O)cc(Cc2cccc(C)c2)n1 | 17 µM | 317 µM | > 10 µM | 19 | – | – | –
7 | CC(C)=CCSc1nc(O)cc(Cc2cccc(C)c2)n1 | 13 µM | 193 µM | – | 15 | – | – | –
8 | Cc1cccc(Cc2nc(SC(C)C)nc(O)c2C)c1 | 1.3 µM | 100 µM | 2.5 µM | 77 | – | – | –
9 | Cc1c(O)nc(SC2CCCCC2)nc1Cc1ccccc1 | 0.6 µM | > 318 µM | 4.3 µM | >530 | – | – | –
10 | CCC(C)SC1=N/C(=C/c2cccc(C)c2)C(C)(C)C(=O)N1 (stereo not drawn) | > 25 µM | 25 µM | – | – | – | – | –
11 | CSc1nc(O)c(C)c(Cc2ccccc2)n1 | 1.2 µM | > 406 µM | 4.9 µM | >338 | – | – | –
12 | CSc1nc(O)cc(Cc2ccccc2)n1 | 34.5 µM | > 431 µM | > 10 µM | >12 | – | – | –
13 | Cc1cccc(Cc2nc(S)nc(O)c2C)c1 | > 102 µM | 284 µM | > 10 µM | – | – | – | –
14 | CSc1nc(O)c(C)c(Cc2cccc(C)c2)n1 | 3 µM | 385 µM | 2.5 µM | 128 | – | – | –
15 | Cc1cccc(Cc2cc(O)nc(SC3CCCCC3)n2)c1 | 1.5 µM | > 318 µM | 2.6 µM | >212 | – | – | –
16 | Cc1cccc(Cc2cc(O)nc(SC3CCCC3)n2)c1 | 1.2 µM | > 333 µM | 2.6 µM | >278 | – | – | –
17 | Cc1cccc(/C=C2/N=C(SC3CCCC3)NC(=O)C2(C)C)c1 | > 304 µM | > 304 µM | – | – | – | – | –
18 | Cc1c(O)nc(SC(C)C)nc1Cc1ccccc1 | 1.8 µM | 140 µM | 2.5 µM | 77 | – | – | –
19 | CC(C)CSC1=N/C(=C/c2ccccc2)C(C)(C)C(=O)N1 | 3.6 µM | 20 µM | 4.6 µM | 5.5 | – | – | –
20 | Cc1cccc(Cc2nc(SCC(C)C)nc(O)c2C)c1 | 1.6 µM | 330 µM | 4.6 µM | 206 | – | – | –
21 | CC(C)Sc1nc(O)cc(Cc2ccccc2)n1 | 7.7 µM | 332 µM | > 10 µM | 43 | – | – | –
22 | CCC(C)Sc1nc(O)cc(Cc2ccccc2)n1 (stereo not drawn) | 1.2 µM | 150 µM | 2.7 µM | 125 | – | – | –
23 | CC1(C)C(=O)NC(SC2CCCCC2)=N/C1=C/c1ccccc1 | 9.1 µM | 91 µM | > 10 µM | 10 | – | – | –

Row | SMILES | EC50 (MT4 [1]) | CC50 (MT4 [2]) | IC50 [3] | SI (MT4 [4]) | CC50 (MT4 [5]) | CC50 (MT4 [6]) | EC50 (MT4 [7])
24 | Cc1cccc(/C=C2/N=C(SCC(C)C)NC(=O)C2(C)C)c1 | > 316 µM | – | – | – | > 316 µM | – | –
25 | Cc1cccc(Cc2cc(O)nc(SC(C)C)n2)c1 | 1.3 µM | 225 µM | 2.9 µM | 173 | – | – | –
26 | CSC1=N/C(=C/c2cccc(C)c2)C(C)(C)C(=O)N1 | > 5.2 µM | 5.2 µM | – | – | – | – | –
27 | Cc1cccc(Cc2cc(O)nc(S)n2)c1 | – | – | > 10 µM | – | – | 258 µM | > 258 µM
28 | CSC1=N/C(=C/c2ccccc2)C(C)(C)C(=O)N1 | 3.1 µM | 160 µM | 6.1 µM | 53 | – | – | –
29 | Cc1cccc(/C=C2/NC(=S)NC(=O)C2(C)C)c1 | > 165 µM | 165 µM | – | – | – | – | –
30 | CCC(C)Sc1nc(O)cc(Cc2cccc(C)c2)n1 (stereo not drawn) | 0.6 µM | > 347 µM | 1.2 µM | >578 | – | – | –
31 | Cc1c(O)nc(SC2CCCC2)nc1Cc1ccccc1 | 0.6 µM | > 333 µM | 3.4 µM | >555 | – | – | –
32 | Oc1cc(Cc2ccccc2)nc(SC2CCCCC2)n1 | 0.8 µM | > 330 µM | 3 µM | – | – | – | –
33 | Oc1cc(Cc2ccccc2)nc(SC2CCCC2)n1 | 1.7 µM | 147 µM | 2.8 µM | 86 | – | – | –
34 | Cc1cccc(Cc2nc(SC3CCCCC3)nc(O)c2C)c1 | 0.6 µM | > 304 µM | 1.3 µM | >506 | – | – | –
35 | Cc1cccc(/C=C2/N=C(SC3CCCCC3)NC(=O)C2(C)C)c1 | > 292 µM | > 292 µM | – | – | – | – | –
36 | CCC(C)SC1=N/C(=C/c2ccccc2)C(C)(C)C(=O)N1 (stereo not drawn) | 3.3 µM | 16 µM | 4.3 µM | 4.8 | – | – | –
37 | Cc1cccc(/C=C2/N=C(SC(C)C)NC(=O)C2(C)C)c1 | > 69 µM | 69 µM | – | – | – | – | –
38 | Cc1c(O)nc(SCC(C)C)nc1Cc1ccccc1 | 0.8 µM | 130 µM | 2.2 µM | 162 | – | – | –
39 | CC1(C)C(=O)NC(=S)N/C1=C/c1ccccc1 | > 406 µM | > 406 µM | – | – | – | – | –
40 | CCC(C)Sc1nc(O)c(C)c(Cc2cccc(C)c2)n1 (stereo not drawn) | 1 µM | 100 µM | 2.7 µM | 100 | – | – | –
41 | C=CCSc1nc(O)cc(Cc2cccc(C)c2)n1 | 3.6 µM | 188 µM | – | 52 | – | – | –
42 | Cc1cccc(Cc2nc(SC3CCCC3)nc(O)c2C)c1 | 0.6 µM | > 318 µM | 3.4 µM | >530 | – | – | –
43 | Cc1cccc(Cc2cc(O)nc(SCC(C)C)n2)c1 | 3.3 µM | 163 µM | 8.4 µM | 49 | – | – | –
44 | Cc1c(O)nc(S)nc1Cc1ccccc1 | > 108 µM | 431 µM | > 10 µM | – | – | – | –
45 | Cc1ccnc2c1NC(=O)c1cccnc1N2C1CC1 [NEVIRAPINE] | 0.3 µM | > 376 µM | – | >1250 | – | – | –
46 | Cc1cn([C@H]2C[C@H](N=[N+]=[N-])[C@@H](CO)O2)c(=O)[nH]c1=O [ZIDOVUDINE] | – | > 20 µM | – | >2000 | – | – | –
